The text below walks through data of ChEMBL document CHEMBL1122220, “Synthesis and antiallergic activity of some acidic derivatives of 4H-pyrimido[2,1-b]benzazol-4-ones” (1983).

Activity calls are given as the source filed them. The calls are words filed in the database; no cut-off is given here.

Test [1] has as its system Rattus norvegicus. The experiment in a line: Minimum effective dose (MED) intraperitoneally in passive cutaneous anaphylaxis (PCA) model for 50% inhibition in Sprague-Dawley rat. Type of test: functional. The following applies: ip, read-out: MED. The method, boiled down: (§1)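 Rat passive cutaneous anaphylaxis in Sprague-Dawley rats. Compounds given ip as a Klucel suspension at 5, 1.25 and/or 0.31 mg/kg (some at 10, 2.5 and 0.63 mg/kg ip), six animals per dose. MED is the lowest dose giving >50% inhibition with p ≤ 0.05 (Student's t test). Where data sufficed, ID50 with 95% confidence range was derived from experiments of six animals each.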

The species entered for test [2] is Rattus norvegicus. The test is described as follows: Minimum effective dose (MED) perorally in passive cutaneous anaphylaxis (PCA) model for 50% inhibition in Sprague-Dawley rat. Type of test: functional. The note with it: po, read-out: MED. The method, boiled down: (§2)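 Sprague-Dawley rat passive cutaneous anaphylaxis with oral dosing of a Klucel suspension at 10, 5 and/or 2.5 mg/kg, six animals per dose. MED po is the lowest dose producing >50% inhibition at p ≤ 0.05 (Student's t test).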

Test [3] relates to Rattus norvegicus. The test is described as follows: Concentration of compound intraperitoneally in passive cutaneous anaphylaxis (PCA) model for 50% inhibition in Sprague-Dawley rat. The note with it: ip, read-out: ID50 (the source's name). It is filed as functional. The method, boiled down: as §1
Test [4] is filed under the species Rattus norvegicus. The experiment in a line: Concentration of compound perorally in passive cutaneous anaphylaxis (PCA) model for 50% inhibition in Sprague-Dawley rat; IN-Ineffective. Type of test: functional, organism-based. The method, boiled down: as §2

On to `O=C(O)c1cnc2sc3ccccc3n2c1=O`, for which the minimal effective dose was greater than 5 mg/kg in the test with Rattus norvegicus [1] and greater than 10 mg/kg in the test filed under Rattus norvegicus [2].

Turning to `O=C(O)c1cc(=O)n2c(n1)sc1ccccc12`, the values for the minimal effective dose in the test with Rattus norvegicus [1] and in the test filed under Rattus norvegicus [2] were greater than 5 mg/kg and greater than 10 mg/kg, respectively.

In the case of `O=c1c(-c2nnn[nH]2)cnc2sc3ccccc3n12`, the minimal effective dose is 1.25 mg/kg with Rattus norvegicus [1] and greater than 10 mg/kg in the test filed under Rattus norvegicus [2].

Take `Cn1c2ccccc2n2c(=O)cc(C(=O)Nc3nn[nH]n3)nc12`: the minimal effective dose in the test on Rattus norvegicus [1] is 1.25 mg/kg; in the test listed under Rattus norvegicus [2], 10 mg/kg.

Regarding `O=C(O)c1cc(=O)n2c(n1)oc1ccccc12`, the minimal effective dose in the test on Rattus norvegicus [1] was 5 mg/kg; in the test filed under Rattus norvegicus [2], greater than 10 mg/kg.

With `O=c1c(-c2nnn[nH]2)cnc2oc3ccccc3n12`, the minimal effective dose in the test on Rattus norvegicus [1] is 1.25 mg/kg; in the test filed under Rattus norvegicus [2], 5 mg/kg.

For `O=C(Nc1nn[nH]n1)c1cc(=O)n2c(n1)oc1ccccc12`, the results for the minimal effective dose in the test with Rattus norvegicus [1] and in the test listed under Rattus norvegicus [2] were 1.25 mg/kg and greater than 10 mg/kg, respectively.

As for `O=C(O)c1cnc2oc3ccccc3n2c1=O`, the minimal effective dose in the test with Rattus norvegicus [1] was greater than 5 mg/kg; in the test listed under Rattus norvegicus [2], greater than 10 mg/kg.

`Cn1c2ccccc2n2c(=O)c(C(=O)Nc3nn[nH]n3)cnc12`: the minimal effective dose in the test on Rattus norvegicus [1] was 0.31 mg/kg; in the test filed under Rattus norvegicus [2], greater than 10 mg/kg.

For `Cn1c2ccccc2n2c(=O)c(C(=O)O)cnc12`, the minimal effective dose in the test with Rattus norvegicus [1] was 0.63 mg/kg; in the test listed under Rattus norvegicus [2], greater than 10 mg/kg.

As for `Cn1c2ccccc2n2c(=O)c(-c3nnn[nH]3)cnc12`, the minimal effective dose in the test on Rattus norvegicus [1] is 0.31 mg/kg; in the test filed under Rattus norvegicus [2], 2.5 mg/kg.

Consider `O=c1cc(-c2nn[nH]n2)nc2sc3ccccc3n12`, for which the minimal effective dose in the test on Rattus norvegicus [1] is 5 mg/kg; in the test listed under Rattus norvegicus [2], greater than 10 mg/kg.

`O=c1cc(-c2nn[nH]n2)nc2oc3ccccc3n12`: the minimal effective dose is 1.25 mg/kg in the test with Rattus norvegicus [1] and greater than 10 mg/kg in the test listed under Rattus norvegicus [2].

As to `Cn1c2ccccc2n2c(=O)cc(C(=O)O)nc12`, the minimal effective dose is greater than 5 mg/kg with Rattus norvegicus [1] and greater than 10 mg/kg in the test listed under Rattus norvegicus [2].

`O=C([O-])c1cc(=O)c2c(OCC(O)COc3cccc4oc(C(=O)[O-])cc(=O)c34)cccc2o1.[Na+].[Na+]` [CROMOLYN SODIUM]: the ED50 in the test with Rattus norvegicus [3] came out at 2.6 mg/kg. The ID50 entry in the test filed under Rattus norvegicus [4] is “inactive”.

In the case of `Cn1c2ccccc2n2c(=O)cc(-c3nn[nH]n3)nc12`, the minimal effective dose with Rattus norvegicus [1] was 5 mg/kg.

In the case of `O=C(Nc1nn[nH]n1)c1cnc2sc3ccccc3n2c1=O`, the minimal effective dose was 1.25 mg/kg with Rattus norvegicus [1] and greater than 10 mg/kg in the test filed under Rattus norvegicus [2].

Regarding `O=C(Nc1nn[nH]n1)c1cnc2oc3ccccc3n2c1=O`, the minimal effective dose with Rattus norvegicus [1] came to 1.25 mg/kg; in the test listed under Rattus norvegicus [2], 10 mg/kg.

As to `O=C(Nc1nn[nH]n1)c1cc(=O)n2c(n1)sc1ccccc12`, the results for the minimal effective dose with Rattus norvegicus [1] and in the test listed under Rattus norvegicus [2] were 1.25 mg/kg and greater than 10 mg/kg, respectively.
